From ChEMBL document CHEMBL1121536, “C(14)-fluorinated prostaglandins: synthesis and biological evaluation of the methyl esters of (+)-14-fluoro-, (+)-15-epi-14-fluoro-, (+)-13(E)-14-fluror-, and (+)-13(E)-15-epi-14-fluoroprostaglandin F2 alpha” (1980)

Experiments:
[1] = system: Cricetinae gen. sp.; experiment: The compound was evaluated for the hamster uterine contraction in vitro on uterine strips
[2] = system: Cricetinae gen. sp.; experiment: The compound was evaluated for the antifertility activity in hamster at 12.5 ug administered subcutaneously; format: functional, Cricetulus griseus
Summary of the method: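 Hamsters were dosed subcutaneously, daily, in groups of ten. The minimum effective dose was the lowest dose per hamster per day giving no pregnancies (no implants) in the group. Potency was derived by comparing each compound's minimum effective dose with that of natural PGF2α.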

[3] = system: Gerbillinae; experiment: The compound was evaluated for the gerbil colon contraction in vitro on colon strips

Compound	relative potency (PGF2α = 1) [1]	relative potency (PGF2α = 1) [2]	relative potency (PGF2α = 1) [3]
CCCCC[C@H](O)/C(F)=C\[C@@H]1[C@@H](C/C=C\CCCC(=O)OC)[C@@H](O)C[C@H]1O	0.0002	< 0.1	0.002
CCCCC[C@@H](O)/C(F)=C/[C@@H]1[C@@H](C/C=C\CCCC(=O)OC)[C@@H](O)C[C@H]1O	0.025	0.5	0.0034
CCCCC[C@H](O)/C(F)=C/[C@@H]1[C@@H](C/C=C\CCCC(=O)OC)[C@@H](O)C[C@H]1O	0.263	< 0.5	0.023
CCCCC[C@H](O)/C=C/[C@@]1(F)[C@H](O)C[C@H](O)[C@@H]1C/C=C\CCCC(=O)OC	0.28	12.5	0.001
CCCCC[C@@H](O)/C(F)=C\[C@@H]1[C@@H](C/C=C\CCCC(=O)OC)[C@@H](O)C[C@H]1O	0.36	> 1	0.15
CCCCC[C@@H](O)/C=C/[C@@]1(F)[C@H](O)C[C@H](O)[C@@H]1C/C=C\CCCC(=O)OC	0.022	1	0.011
